Reference: ChEMBL document CHEMBL1153719, “Synthesis and biological evaluation of dehydroabietic acid derivatives” (Eur J Med Chem, 2010)
≈ marks a conversion by molar mass, not a printed value. Calls of active or inactive are those of the source. The calls are words filed in the database; no cut-off is given here.

How the values were obtained:
Vero [1] = assay: Selectivity index, ratio of IC50 for african green monkey Vero cells to IC50 for human HeLa cells; assay type: functional
Vero [2] = assay: Cytotoxicity against african green monkey Vero cells after 48 hrs by MTT assay; assay type: cell-based; settings: Chlorocebus sabaeus
In short: (§1)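 HeLa and Vero monolayers were trypsinized, washed and seeded per well (HeLa 1.5×10^4; Vero 1.25×10^4). After 24 h, diluted compounds were added with 0.05% DMSO and incubated 48 h at 37 °C in 5% CO2. Read-out was MTT. IC50 came from linear regression of dose-effect curves, at least four dilutions in quadruplicate, as mean ± S.E.M. Vincristine was the positive control.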

Human alphaherpesvirus 1 [3] = assay: Antiviral activity against Human herpesvirus 1 infected in human HeLa cells assessed as ratio of viral titer in absence of drug over viral titer in presence of drug after 36 hrs by end point titration method; assay type: functional, organism-based
Human alphaherpesvirus 1 [4] = assay: Antiviral activity against Human herpesvirus 1 infected in human HeLa cells assessed as maximal nontoxic dose caused highest viral reduction factor after 36 hrs by end point titration method; assay type: functional, organism-based
Jurkat = assay: Cytotoxicity against human Jurkat cells after 48 hrs by MTT assay; assay type: functional, cell-based
In short: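 Suspension Jurkat cells were seeded at 3.00×10^4 per well. Diluted compounds were added directly, with 0.05% DMSO, and incubated 48 h at 37 °C. Read-out was MTT. IC50 came from linear regression of dose-effect curves, at least four dilutions in quadruplicate, as mean ± S.E.M. Vincristine was the positive control.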

Vero [5] = assay: Selectivity index, ratio of IC50 for african green monkey Vero cells to IC50 for human Jurkat cells; assay type: functional
Candida tropicalis = assay: Antifungal activity against Candida tropicalis CECT 11901 at <100 ug/ml after 24 hrs by AFST-EUCAST method; assay type: functional, organism-based
In short: (§2)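 EUCAST broth microdilution for fermentative yeasts. Seven serial dilutions were tested in duplicate at final concentrations of 100 to 2 µg/mL, with 0.05% DMSO. Inoculum was 0.5–2.5×10^5 CFU/mL. […] Amphotericin B and itraconazole served as controls (0.031–16 µg/mL). Triplicates were run in three separate assays; results are given as range and geometric mean.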

Candida albicans = assay: Antifungal activity against Candida albicans ATCC 10231 at <100 ug/ml after 24 hrs by AFST-EUCAST method; assay type: functional, organism-based; in short: as §2
Pichia kudriavzevii = assay: Antifungal activity against Candida krusei ATCC 6258 at <100 ug/ml after 24 hrs by AFST-EUCAST method; assay type: functional, organism-based; in short: as §2
[6] = Cytotoxicity against african green monkey Vero cells assessed as minimal toxic dosed detached 100% of the cell monolayer; settings: chlorocebus sabaeus, read-out: CC100
HeLa = assay: Cytotoxicity against human HeLa cells after 48 hrs by MTT assay; assay type: functional, cell-based; in short: as §1
Candida parapsilosis = assay: Antifungal activity against Candida parapsilosis ATCC 22019 at <100 ug/ml after 24 hrs by AFST-EUCAST method; assay type: functional, organism-based; in short: as §2
[7] = Cytotoxicity against human HeLa cells assessed as minimal toxic dosed detached 100% of the cell monolayer; settings: read-out: CC50
Aspergillus fumigatus = assay: Antifungal activity against Aspergillus fumigatus after 24 hrs by AFST-EUCAST method; assay type: functional
Aspergillus niger = assay: Antifungal activity against Aspergillus niger after 24 hrs by AFST-EUCAST method; assay type: functional
Human alphaherpesvirus 1 [8] = assay: Antiviral activity against Human herpesvirus 1 infected in african green monkey Vero cells assessed as ratio of viral titer in absence of drug over viral titer in presence of drug after 36 hrs by end point titration method; assay type: functional
In short: (§3)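 HSV-1 stock was grown in HeLa cells. Two-fold compound dilutions were premixed with one infectious dose of virus for 0.5 h at 37 °C, then added to confluent HeLa or Vero monolayers for 36 h at 37 °C in 5% CO2. End-point titration gave the reduction factor, virus titer without compound over titer with compound, at the maximal nontoxic dose. Acyclovir and heparin were the controls.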

Human alphaherpesvirus 1 [9] = assay: Antiviral activity against Human herpesvirus 1 infected in african green monkey Vero cells assessed as maximal nontoxic dose caused highest viral reduction factor after 36 hrs by end point titration method; assay type: functional; in short: as §3
Aspergillus terreus = assay: Antifungal activity against Aspergillus terreus after 24 hrs by AFST-EUCAST method; assay type: functional
[10] = Solubility in DMSO; assay type: physicochemical

Compound | Ratio IC50 (Vero [1]) | IC50 (Vero [2]) [µg/mL] | Activity (Human alphaherpesvirus 1 [3]) | Activity (Human alphaherpesvirus 1 [4]) | IC50 (Jurkat) [µg/mL] | Ratio IC50 (Vero [5]) | Activity (Candida tropicalis) | Activity (Candida albicans) | Activity (Pichia kudriavzevii) | MCC [6] [µg/mL] | IC50 (HeLa) [µg/mL] | Activity (Candida parapsilosis) | MCC [7] [µM] | MIC (Aspergillus fumigatus) [µg/mL] | MIC (Aspergillus niger) [µg/mL] | Ratio (Human alphaherpesvirus 1 [8]) | Activity (Human alphaherpesvirus 1 [9]) [µg/mL] | MIC (Aspergillus terreus) [µg/mL] | solubility [10]
CC(C)c1ccc2c(c1)CC[C@H]1[C@](C)(CO)CCC[C@]21C [POMIFERIN A] | 2.9 | 38 (≈ 133 µM) | inactive | inactive | 9.7 (≈ 33.9 µM) | 3.9 | inactive | inactive | inactive | 50 | 13 (≈ 45.4 µM) | inactive | – | – | – | – | – | – | –
COC(=O)[C@]1(C)CCC[C@@]2(C)[C@H]1CC=C1C=C(C(C)C)CC[C@@H]12 [METHYL ABIETATE] | – | – | inactive | Active | – | – | – | – | – | – | – | – | 11 | – | – | – | – | – | –
CC(C)c1ccc2c(c1)CC[C@H]1[C@](C)(C=O)CCC[C@]21C [DEHYDROABIETINAL] | 1.3 | 32 (≈ 113 µM) | inactive | inactive | 17 (≈ 59.8 µM) | 1.9 | inactive | inactive | inactive | 50 | 24 (≈ 84.4 µM) | inactive | – | – | – | – | – | – | –
COC(=O)[C@]1(C)CCC[C@]2(C)c3ccc(C(C)C)cc3CC[C@@H]12 [METHYL DEHYDROABIETATE] | 1.3 | 36 (≈ 114 µM) | inactive | inactive | 21 (≈ 66.8 µM) | 1.7 | inactive | inactive | inactive | > 50 | 28 (≈ 89 µM) | inactive | – | – | – | – | – | – | –
CC(C)c1ccc2c(c1)[C@H](O)C[C@H]1[C@](C)(CO)CCC[C@]21C | 1.5 | 30 (≈ 99.2 µM) | inactive | inactive | 12 (≈ 39.7 µM) | 2.5 | inactive | inactive | inactive | 25 | 20 (≈ 66.1 µM) | inactive | – | 50 (≈ 165 µM) | 63 (≈ 208 µM) | – | – | – | –
CC(=O)OC[C@]1(C)CCC[C@]2(C)c3ccc(C(C)C)cc3CC[C@@H]12 [DEHYDROABIETINOL ACETATE] | 3.4 | 95 | inactive | inactive | 22 | 4.3 | inactive | inactive | inactive | > 50 | 28 | inactive | – | – | – | 10 | 25 | – | –
CC(C)C1=CC2=CC[C@@H]3[C@](C)(CCC[C@@]3(C)C(=O)O)[C@H]2CC1 | – | – | inactive | inactive | – | – | – | – | – | – | – | – | – | – | – | – | – | – | –
CC(C)c1ccc2c(c1)CC[C@H]1[C@](C)(C(=O)O)CCC[C@]21C [DEHYDROABIETIC ACID] | 0.9 | 91 (≈ 303 µM) | inactive | inactive | 28 (≈ 93.2 µM) | 3.2 | – | inactive | inactive | > 50 | 101 (≈ 336 µM) | inactive | – | – | – | – | – | 39.7 (≈ 132 µM) | –
CC(C)c1ccc2c(c1)C(=O)C[C@H]1[C@](C)(CO)CCC[C@]21C | 0.9 | 27 (≈ 89.9 µM) | inactive | inactive | 17 (≈ 56.6 µM) | 1.6 | inactive | inactive | inactive | 25 | 30 (≈ 99.9 µM) | inactive | – | – | – | – | – | – | –
CC(C)c1ccc2c(c1)CC[C@H]1[C@](C)(COC(=O)c3ccccc3)CCC[C@]21C [DEHYDROABIETINOLBENZOATE] | – | ≥ 200 | inactive | inactive | 57 (≈ 146 µM) | >3.5 | – | inactive | inactive | > 50 | ≥ 200 | inactive | – | – | – | 3.16 | 50 | – | –
CC(C)c1ccc2c(c1)[C@H](O)C[C@H]1[C@](C)(C=O)CCC[C@]21C | 1.6 | 36 (≈ 120 µM) | inactive | inactive | 12 (≈ 39.9 µM) | 3 | inactive | inactive | inactive | – | 23 (≈ 76.6 µM) | inactive | – | – | – | – | – | – | –
Nc1nc2c(ncn2COCCO)c(=O)[nH]1 [ACYCLOVIR] | – | – | – | – | – | – | – | – | – | > 600 | – | – | – | – | – | 1000 | 6 | – | –
CC(C)c1ccc2c(c1)CC[C@H]1[C@](C)(COC(=O)c3cccnc3)CCC[C@]21C [DEHYDROABIETINOLNICOTINATE] | – | – | – | – | – | – | – | – | – | – | – | – | – | – | – | – | – | – | Insoluble
